Series [1] in a line: Displacement of [3H]-DTG from sigma2 receptor in guinea pig brain membranes after 120 mins in presence of sigma1 […] (+)-SKF10047 by microbeta scintillation counting method. It is filed as cell membranes, Cavia porcellus, Membrane. In general terms: Displacement assays read how much labelled ligand stays bound in the presence of the test substance.
A further series deals with T1, CYP1A2 (Homo sapiens, UniProt P05177).
T1 sequence (P05177 whole entry): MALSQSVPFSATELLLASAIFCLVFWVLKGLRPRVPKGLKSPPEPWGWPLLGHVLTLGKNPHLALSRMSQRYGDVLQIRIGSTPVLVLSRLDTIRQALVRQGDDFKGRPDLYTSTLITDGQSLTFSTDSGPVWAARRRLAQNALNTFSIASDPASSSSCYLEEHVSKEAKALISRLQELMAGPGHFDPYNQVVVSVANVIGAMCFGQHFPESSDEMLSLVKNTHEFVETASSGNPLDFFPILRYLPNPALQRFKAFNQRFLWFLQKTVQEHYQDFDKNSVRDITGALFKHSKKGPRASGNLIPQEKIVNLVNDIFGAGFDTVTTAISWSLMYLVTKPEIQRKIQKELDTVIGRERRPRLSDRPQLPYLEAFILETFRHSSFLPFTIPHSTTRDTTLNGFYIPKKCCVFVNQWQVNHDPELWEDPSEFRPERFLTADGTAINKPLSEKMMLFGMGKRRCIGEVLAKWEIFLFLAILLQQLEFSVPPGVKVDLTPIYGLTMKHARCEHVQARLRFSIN
In words: Inhibition of recombinant human CYP1A2 at 1 uM relative to control. It is filed as ADME.

The target in the next series is CYP2C9 (Homo sapiens, UniProt P11712). Put plainly: Inhibition of recombinant human CYP2C9 at 1 uM relative to control. It is filed as ADME.
For the next series, the target named is CYP2C19 (Homo sapiens, UniProt P33261). Put plainly: Inhibition of recombinant human CYP2C19 at 1 uM relative to control. It is filed as ADME.
In a further series the target is CYP2D6 (Homo sapiens, UniProt P10635). Put plainly: Inhibition of recombinant human CYP2D6 at 1 uM relative to control. Type of series: ADME.
A further series concerns the target CYP3A4 (Homo sapiens, UniProt P08684). Put plainly: Inhibition of recombinant human CYP3A4 at 1 uM relative to control. Type of series: ADME.
The nature of series [2]: Intrinsic clearance in human liver microsomes assessed as per mg protein at 1 uM after 1 hr in presence of NADPH-generating system by UPLC-MS/MS analysis. Type of series: ADME, microsome. As to conditions: read-out: CLH. A general note: Liver microsomes are a subcellular fraction often used to study metabolism.
Series [3] is described as follows: Apparent permeability in human Caco2 cells. The note with it: Caco-2. Type of series: ADME, cell-based. In general terms: Passage across Caco-2 layers is used to estimate intestinal permeability.
Series [4] deals with HepG2. Put plainly: Cytotoxicity against human HepG2 cells up to 100 uM by MTT assay. Type of series: cell-based. In short, it runs like this:
(§1)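 HepG2 cells exposed to compound up to 100 μM. Cytotoxicity read by MTT and by Neutral Red uptake.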

Series [5] deals with HepG2. In words: Cytotoxicity against human HepG2 cells up to 100 uM by neutral red uptake assay. Type of series: cell-based. The method in brief:
as §1

The subject of a further series is Salmonella typhimurium. In words: Genotoxicity in Salmonella typhimurium TA1535 harboring pSK1002 by […]. Type of series: toxicity, organism-based. The note with it: salmonella enterica subsp. enterica serovar typhimurium.
Series [6] is described as follows: Thermodynamic solubility of the compound in pH 7.4 phosphate buffer. Type of series: physicochemical. As to conditions: read-out: Therm_solubility.
A short description of series [7]: Thermodynamic solubility of the compound in pH 2 phosphate buffer. Type of series: physicochemical. The note with it: read-out: Therm_solubility.
Series [8] concerns Mus musculus. Put plainly: Analgesic activity in formalin-induced nociception CD-1 mouse model assessed as reduction in time spent in licking or biting formalin injected hind paw at 40 mg/kg, ip pretreated for 30 mins followed by formalin stimulation measured up to 5 mins. It is filed as functional, organism-based.
Series [9] deals with Mus musculus. Put plainly: Analgesic activity in formalin-induced nociception CD-1 mouse model assessed as reduction in time spent in licking or biting formalin injected hind paw at 40 mg/kg, ip pretreated for 30 mins followed by formalin stimulation measured after 15 to 30 mins relative to control. It is filed as functional. Also on record: scale not given: the % may be the effect or the level left. The method in brief:
(§2)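 Mice received drug i.p. (40 mg/kg) or p.o. (80 mg/kg), and formalin was injected intraplantar. Paw licking-biting time in phase II (delayed phase) was scored. Result is % antinociception in treated animals vs vehicle.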

For series [10], the system named is Mus musculus. In words: Analgesic activity in formalin-induced nociception CD-1 mouse model assessed as reduction in time spent in licking or biting formalin injected hind paw at 80 mg/kg, po pretreated for 30 mins followed by formalin stimulation measured up to 5 mins. Type of series: functional, organism-based.
Series [11] deals with Mus musculus. Put plainly: Analgesic activity in formalin-induced nociception CD-1 mouse model assessed as reduction in time spent in licking or biting formalin injected hind paw at 80 mg/kg, po pretreated for 30 mins followed by formalin stimulation measured after 15 to 30 mins relative to control. Type of series: functional. Set-up: scale not given: the % may be the effect or the level left. The method in brief: as §2

In series [12] the test system is Mus musculus. In words: Antinociceptive activity in capsaicin-induced nociception pain CD-1 mouse model assessed as increase in paw withdrawal latency at 80 mg/kg, po pretreated for 30 mins followed by capsaicin challenge measured after 15 mins by von frey filament assay relative to control. Type of series: functional. In short, it runs like this:
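Capsaicin test in mice, drug given orally at 80 mg/kg. Mechanical hypersensitivity was read as paw withdrawal latency to upward pressure by von Frey filament. Result is % reduction in drug-treated vs vehicle animals.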

For series [13], the system named is Mus musculus. Put plainly: Antinociceptive activity in partial sciatic nerve ligation CD-1 mouse model of neuropathic pain assessed as reduction in mechanical hypersensitivity at 80 mg/kg, po administered 8 days post partial sciatic nerve injury measured after 30 mins by von frey filament assay relative to control. Type of series: functional. Also on record: scale not given: the % may be the effect or the level left. In short, it runs like this:
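Mice with partial sciatic nerve ligation, drug given orally at 80 mg/kg. Pressure threshold (g) for paw withdrawal to von Frey filament was measured after dosing. It was compared with vehicle response 8 days post-surgery and with pre-ligation baseline to give % reduction of hypersensitivity.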

A short description of series [14]: Stability of the compound assessed as drug degradation at pH 2. The note with it: buffer. Type of series: physicochemical. In short, it runs like this:
(§3)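 Chemical stability measured by LC/MS. A 10 mM DMSO stock of compound was diluted into phosphate buffer pH 7.4 or 0.01 M HCl pH 2.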

The nature of series [15]: Stability of the compound assessed as drug degradation at pH 7.4. Type of series: physicochemical. As to conditions: buffer. The method in brief:
as §3

Converted amounts (≈) assume the structure as drawn. The source made the active and inactive calls.

CYP3A4, sequence (P08684 whole entry): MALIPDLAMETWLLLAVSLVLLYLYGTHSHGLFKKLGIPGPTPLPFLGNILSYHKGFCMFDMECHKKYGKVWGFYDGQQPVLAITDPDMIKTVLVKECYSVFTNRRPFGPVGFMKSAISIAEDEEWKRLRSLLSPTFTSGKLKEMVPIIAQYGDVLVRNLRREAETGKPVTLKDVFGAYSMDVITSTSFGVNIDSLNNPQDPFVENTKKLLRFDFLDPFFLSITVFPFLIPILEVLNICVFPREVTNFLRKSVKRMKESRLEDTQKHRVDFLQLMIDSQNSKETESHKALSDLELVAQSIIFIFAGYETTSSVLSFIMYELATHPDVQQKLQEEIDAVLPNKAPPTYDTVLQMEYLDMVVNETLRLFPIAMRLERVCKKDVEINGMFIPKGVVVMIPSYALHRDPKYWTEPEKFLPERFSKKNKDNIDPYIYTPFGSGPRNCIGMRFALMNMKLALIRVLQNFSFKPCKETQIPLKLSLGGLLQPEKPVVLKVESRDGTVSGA
CYP2C9, sequence (P11712 whole entry): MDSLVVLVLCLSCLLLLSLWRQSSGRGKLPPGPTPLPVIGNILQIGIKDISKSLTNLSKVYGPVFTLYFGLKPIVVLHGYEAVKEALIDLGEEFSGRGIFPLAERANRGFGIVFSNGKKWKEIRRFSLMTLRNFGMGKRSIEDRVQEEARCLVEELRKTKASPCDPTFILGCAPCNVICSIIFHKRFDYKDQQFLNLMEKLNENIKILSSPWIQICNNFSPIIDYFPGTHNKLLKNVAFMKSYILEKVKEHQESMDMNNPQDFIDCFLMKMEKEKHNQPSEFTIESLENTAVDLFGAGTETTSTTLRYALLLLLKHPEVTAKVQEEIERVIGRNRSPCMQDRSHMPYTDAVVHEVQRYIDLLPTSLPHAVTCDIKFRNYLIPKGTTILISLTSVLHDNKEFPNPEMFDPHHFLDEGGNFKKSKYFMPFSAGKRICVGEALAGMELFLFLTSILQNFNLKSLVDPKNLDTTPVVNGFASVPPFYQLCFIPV
CYP2C19, sequence (P33261 whole entry): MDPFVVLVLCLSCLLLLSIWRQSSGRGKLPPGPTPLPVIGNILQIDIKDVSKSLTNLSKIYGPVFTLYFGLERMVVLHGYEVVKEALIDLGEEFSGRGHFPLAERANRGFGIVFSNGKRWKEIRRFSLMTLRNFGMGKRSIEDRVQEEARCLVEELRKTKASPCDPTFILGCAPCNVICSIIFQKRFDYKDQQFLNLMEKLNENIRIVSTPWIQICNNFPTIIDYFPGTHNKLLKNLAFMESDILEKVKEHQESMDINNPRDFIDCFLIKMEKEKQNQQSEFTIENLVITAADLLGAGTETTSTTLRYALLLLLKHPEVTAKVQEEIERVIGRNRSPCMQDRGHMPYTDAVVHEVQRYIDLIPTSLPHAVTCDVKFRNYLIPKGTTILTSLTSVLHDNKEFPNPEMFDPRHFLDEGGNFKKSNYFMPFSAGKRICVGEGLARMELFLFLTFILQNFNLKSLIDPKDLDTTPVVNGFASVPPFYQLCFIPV
CYP2D6, sequence (P10635 whole entry): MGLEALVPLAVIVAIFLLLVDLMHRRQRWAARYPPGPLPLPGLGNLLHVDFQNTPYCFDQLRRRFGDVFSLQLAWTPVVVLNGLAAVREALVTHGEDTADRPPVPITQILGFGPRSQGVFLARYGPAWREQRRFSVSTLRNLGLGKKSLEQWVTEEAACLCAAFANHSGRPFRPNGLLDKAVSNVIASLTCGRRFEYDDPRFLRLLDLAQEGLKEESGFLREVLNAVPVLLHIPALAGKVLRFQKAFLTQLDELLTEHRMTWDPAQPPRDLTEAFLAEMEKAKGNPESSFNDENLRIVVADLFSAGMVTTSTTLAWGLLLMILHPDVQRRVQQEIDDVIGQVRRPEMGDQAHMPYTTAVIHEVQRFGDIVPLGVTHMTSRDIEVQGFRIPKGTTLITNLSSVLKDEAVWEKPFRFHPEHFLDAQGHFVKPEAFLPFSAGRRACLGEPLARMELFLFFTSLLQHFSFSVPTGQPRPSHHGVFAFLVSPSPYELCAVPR

As a reminder, the Ki is a measure of affinity in units of concentration, obtained from inhibition or displacement. The term inhibition denotes how much of the control response was suppressed. As usually defined, the Papp is the rate of passage across a membrane or cell layer, normalised by area and donor concentration. For the compound `Cn1nccc1-c1ncnc2c1cnn2CCN1CCCCC1`, in series [1], the Ki was over 1000 nM. In addition, the inhibition at 1 µM at CYP1A2, at CYP2C9, at CYP2C19, at CYP2D6 and at CYP3A4 was under 50% each time. Also, in [2], the microsomal CLint at 1 µM amounted to 2.4 µL/min/mg. Besides, the Papp in [3] turned out to be 40.7 ×10⁻⁶ cm/s. Besides, the Activity entry with HepG2 [4] was “Non-Toxic”; in the series with HepG2 [5], “Non-Toxic”; in the series with Salmonella typhimurium it was “Non-Toxic”; in the series with Mus musculus [9], 67%; in the series on Mus musculus [11], 54%; in the series on Mus musculus [12] it was 43%. Moreover, the Activity with Mus musculus [13] came out at 46%. Also, the solubility thermodynamic was 1500 µg/mL (≈ 4.82 mM) in series [6] and 2400 µg/mL (≈ 7.71 mM) in [7]. Besides, the result with Mus musculus [8] and with Mus musculus [10] was Active. In addition, the Stability entry in series [14] and in series [15] was “Stable” throughout.
Regarding `Cc1cc(OCCN2CCOCC2)nn1-c1ccc2ccccc2c1`, the outcome in the series on Mus musculus [8] and with Mus musculus [10] was Active. Also, the Activity with Mus musculus [9] is recorded as 50%; in the series with Mus musculus [11] it was 66%; in the series on Mus musculus [12] it was 48%; in the series with Mus musculus [13], 62%. Further, the Stability entry in [14] and in series [15] was “Stable” throughout.

Values taken from ChEMBL document CHEMBL4261508, “Pyrazolo[3,4-d]pyrimidines as sigma-1 receptor ligands for the treatment of pain. Part 2: Introduction of cyclic substituents in position 4” (Medchemcomm, 2017).
